From PubChem
An excerpt weighted towards active compounds, which were near 2.3% of everything screened.
TAAR1 ag: human TAAR1 agonists, primary screen, Fluo-8 calcium fluorescence, CHO RD-HGA16 cells. Trace amine-associated receptor 1 (Homo sapiens), Q96RJ0. 360,000 tested, 0.99% active. activation, % at 3 µM. vehicle wells 0%, saturating PEA agonist 100%. AID 624467, 2012;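 active means activation above the mean activation of all test compounds in the run plus 3 SD, cut at about 38% in these data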
Target sequence (Q96RJ0 whole entry, looked up): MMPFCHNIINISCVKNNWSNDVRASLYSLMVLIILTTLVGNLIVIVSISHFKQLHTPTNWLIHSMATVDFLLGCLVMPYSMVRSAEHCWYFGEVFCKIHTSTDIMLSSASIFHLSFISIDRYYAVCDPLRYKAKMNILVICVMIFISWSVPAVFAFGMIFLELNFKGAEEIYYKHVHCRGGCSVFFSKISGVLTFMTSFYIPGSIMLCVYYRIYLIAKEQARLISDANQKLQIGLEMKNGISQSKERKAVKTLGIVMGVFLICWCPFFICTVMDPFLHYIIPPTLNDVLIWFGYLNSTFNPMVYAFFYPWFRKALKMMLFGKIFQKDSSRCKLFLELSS
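Test system: RD-HGA16 (CHO) cells co-expressing Gα16 and hTAAR1; dosing: one-point dosing at 3 µM (nominal); timing: 17-24 h seeding, 75 min 37 °C dye, 30 min RT; signal: kinetic Fluo-8 calcium fluorescence; read-out basis: % activation relative to PEA EC100 response; controls: DMSO and PEA EC100; replicates: n 1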
V1R ag counter: agonists of human V1a receptor, primary screen, counter-screen for OXTR agonist project, fluorescence, CHO-V1R cells. Vasopressin V1a receptor (Homo sapiens), P37288. Fluo-8 calcium fluorescence, agonist mode; 0% DMSO, 100% 3 nM vasopressin. activation, % at 3 µM. 320,000 tested, 0.25% active. AID 2797, 2010;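 active means activation above the mean activation of all tested compounds plus 3 SD, per screening run, cut at about 20% in these data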;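 further: signal is peak over basal fluorescence ratio across a 100 second FLIPR read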
TAAR1 antag: human TAAR1 antagonists, primary screen, Fluo-8 calcium fluorescence, CHO RD-HGA16 cells. antagonist. inhibition, % at 3 µM. 360,000 tested, 1.5% active. AID 624466, 2012;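 active means inhibition above a per-plate cutoff, the mean inhibition of test compounds on that plate plus 3 SD, cut at about 49% in these data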;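 further: 0% = DMSO plus EC80 beta-PEA response and 100% = DMSO alone without agonist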
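Material: RD-HGA16 CHO cells with stable hTAAR1 and Gα16; Dosing: single nominal final test compound concentration of 3 µM; Schedule: seeding 17-24 h prior, 75-min 37 °C, 30-min RT dye loading; Detection: kinetic Fluo-8 calcium fluorescence measurement; Measure: % inhibition from peak post-agonist over basal fluorescence ratio; Benchmarks: vehicle and agonist controls.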
OXTR ag: human OXTR agonists, primary screen, fluorescence, CHO-OTR cells, Fluo-8 calcium | Fluo-8 calcium fluorescence; normalized: DMSO 0%, oxytocin 100% | activation, % at 3 µM | 320,000 tested, 0.32% active | AID 2435, 2010;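 active means activation above the mean of all tested compounds plus 3 SD, cutoff set per screening run, cut at about 20% in these data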;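 further: peak over basal fluorescence ratio from a 100 s FLIPR kinetic read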
OXTR potentiate: human OXTR potentiators, primary screen, fluorescence, CHO-OTR cells, Fluo-8 calcium | 320,000 tested, 0.061% active | Fluo-8 calcium fluorescence, potentiator mode; 0% = oxytocin EC15, 100% = EC100 | activation, % at 3 µM;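 active means activation above that plate's cutoff, the mean activation of tested compounds plus 3 SD, cut at about 6.6% in these data, passing the limit was not always enough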;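 further: 100% uses oxytocin at 75 nM as the full agonist control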
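System: human OTR in CHO cells; Also added: sub-maximal oxytocin, roughly EC15; Timing: compound 6 min at room temperature before oxytocin, 100 s read; Technique: Fluo-8 intracellular calcium fluorescence, ex 470-495, em 515-575 nm; Controls: oxytocin EC15 low and EC100 high; Replication: singlicate.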
* marks the source's active call; other numbers are inactive results; x = no result given.

SMILES	TAAR1 ag	V1R ag counter	TAAR1 antag	OXTR ag	OXTR potentiate
c1cnc(N2CCNCC2)nc1	23	0	-20	-1	-7
COC(=O)C1=C(c2cccc3c2S(=O)(=O)c2ccccc2-3)C[C@@H]2CC[C@H]1N2C(=O)N1CCc2cc(OC)c(OC)cc2C1	17	-1	51*	-1	-8
Cc1cccc(OP(=O)(Oc2ccccc2)OC(c2ccccc2)C(F)(F)F)c1 (stereo not given)	1	1	51*	-1	-8
CC(Cc1ccc(O)cc1)NCC(O)c1ccc(O)c(O)c1 (stereo not given)	9	x	-13	x	x
O=c1[nH]c(=O)n(C2CCCCC2)c(O)c1/C=C/C=Nc1ccccc1	39*	17	43	11	-3
O=C1CC23c4ccccc4N4C(=O)CC5OCC=C6CN1C2CC6C5C43 (stereo not given)	0	x	15	x	x
Cc1ccc(N2C(=O)NC(=O)/C(=C/C=C/c3ccco3)C2=O)cc1	37	2	51*	2	-6
C=CCn1c(O)c(C(C)=NCCc2ccccc2)c(=O)[nH]c1=O	40*	0	13	0	-19
O=[N+]([O-])c1cccc(NP(=O)(Oc2ccccc2)Oc2ccccc2)c1	3	1	58*	2	-11
CCOc1ccc(NC(=O)N2C[C@H]3C[C@@H](C2)c2cccc(=O)n2C3)cc1	4	1	-16	1	-5
COc1ccc(CN2C(=O)NC(=O)/C(=C/c3cc(OC)c(OC)c(OC)c3)C2=O)cc1	7	0	4	1	-5
CCCC(=O)NC(Oc1ccc(C(C)=O)cc1)C(Cl)(Cl)Cl (stereo not given)	8	1	-1	3	4
COC1C(C)OC(OC2CC(C)(O)Cc3cc4c(c(O)c32)C(=O)c2c(O)cc3c(c2C4=O)OC2OC3(C)C(O)C(N(C)C)C2O)C(OC)C1(C)OC (stereo not given)	47*	x	39	x	x
O=C(NCNC(=O)NC1C(=O)NC(=O)N1CO)NC1C(=O)NC(=O)N1CO (stereo not given)	0	0	-12	0	-5
COC(=O)C1=C(c2ccc3ccccc3c2)C[C@@H]2CC[C@H]1N2C(=O)NC(C)C	3	0	2	0	-1
CN1C(=O)C(C)(C2=CCCCC2)C(=O)NC1=S (stereo not given)	3	x	1	x	x
NCCc1ccc(OCc2ccccc2)c(OCc2ccccc2)c1	55*	13	46	19	-8
CCN1/C(=C\C=C\C2=[N+](CC)c3ccccc3C2(C)C)C(C)(C)c2ccccc21	x	459*	x	443*	-24
C[C@H]1CCC/C=C/[C@@H]2C[C@H](O)C[C@H]2[C@@H](O)/C=C/C(=O)O1	3	x	-9	x	x
BrCCc1ccccc1	3	1	-15	0	-5
N=C(N)c1c(O)n(C2CCCCC2)c(=O)n(C2CCCCC2)c1=O	46*	3	18	-2	-12
CC12CCC(O)CC1CCC1C2CCC2(C)C(C(=O)CO)CCC12 (stereo not given)	5	x	24	x	x
CCN(CC)CCC(=O)O[C@H]1CC[C@]2(C)C3CC[C@@]4(C)C(CC[C@]4(C)O)C3CC[C@H]2C1 (stereo not given in full)	43*	12	60*	18	-9
Cc1cccc(C)c1-n1nnnc1C(C1CC1)N1CCC2(CC1)C(=O)NCN2c1ccccc1 (stereo not given)	11	x	50*	x	x
C/C=C(\C)C(=O)OC1C(C)=C2C(C1OC(=O)CCCCC)C(C)(OC(C)=O)CC(OC(=O)CCC)C1(O)C2OC(=O)C1(C)O (stereo not given)	x	65*	x	62*	-11
N/C(=N\[N+](=O)[O-])N1CCN(C(=O)c2ccccc2)CC1	8	1	-12	1	-11
Cc1[nH]c2ccc(OC(F)(F)F)cc2c1CCNCc1ccc(Cl)cc1	38*	x	35	x	x
Cc1ccc(N2C(=O)NC(=O)/C(=C\c3ccc([N+](=O)[O-])o3)C2=O)cc1	x	2	x	2	-9
